Measured values from the RNAGym collection of RNA variant scans (doi:10.1126/science.aae0568).
Fewer inactive variants are shown than the library holds.

B1: tRNA (parent)
chain: GUUCCGUUGGCGUAAUGGUAACGCGUCUCCCUCCUAAGGAGAAGACUGCGGGUUCGAGUCCCGUACGGAACG

Variants of: B1
Assay: yeast fitness relative to wild type (ratio to wild type); higher = fitter; tRNA-Arg(CCU), competitive growth, 37 C, YPD
Procedure, shortened: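 The tRNA-Arg(CCU) gene variants were made by chemical synthesis with a 3% per-site mutation rate at 69 sites and inserted at the native genomic locus of Saccharomyces cerevisiae. After pooling, the strains were competed in YPD at 37°C for 24 hours in six parallel replicates. Gene amplicons from the start population and each end population were read by 100-nucleotide paired-end sequencing, and Darwinian fitness relative to wild type was taken from genotype frequency changes. Genotypes needed ≥ 100 starting reads, and estimates < 0.5 were set to 0.5.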

Point of comparison: GUUCUGUUGGCGUAAUGGCAACGCGUCUCCCUCCUAAGGAGAAGACUGCGGGUUCGAGUCCCGUACGGAACG [C5U U19C], yeast fitness 0.963. Against it:
- GUUCCGUUGGCGUAAUGGUAACGCGUCCCCUUCCUAAGGAGAAGACUGCGGGUUCGAGUCCCGUACGGAACG [U28C C31U] — higher, 0.981
- GUUCCGUUGGCGUGAUGCUAACGCGUCUCCAUCCUAAGGAGAAGACUGCGGGUUCGAGUCCCGUACGGAACG [A14G G18C C31A] — lower, ≤ 0.5
- GUUCCGUUGGUGUAUUGGUAACGCGUCUCCCUCCUAAGGAGAAGACUGCGGAUUCGAGUCGCGUACGGAACG [C11U A15U G52A C61G] — lower, ≤ 0.5
- GUUCGGUUCGCGUAAUGGUAACGCGUCUCCCUCCUAAGGCGAAGACUGCGGGUUCGAAUCCCGUACGGAACG [C5G G9C A40C G58A] — lower, ≤ 0.5
- GUUCGGUUGGCAUAAUGGUAACGCGUCUCCCUCCUAAGGAGAAGACUGGGGGUUCGAGUCCCGUACGCAACG [C5G G12A C49G G68C] — lower, ≤ 0.5
- GUUCCGUUGGCGUAAUGGUAACGCGUCUCCCACCUAAGGAGAAGACUGCGGCUUUGAGUCUCGUAUGGAACG [U32A G52C C55U C61U C66U] — lower, ≤ 0.5
- GUUCCGUUGGCGUGAUGGUAACGCGUCUCCCUCCUUAGGAGAAGACUGCGGGUUCGAGUCCCGUACGGAACG [A14G A36U] — lower, 0.658
- GUUCCGCUGGCGUAAUGGUAACGCGUCUCCCUCCUAGGGAGAAGACUGCGGGUUAGACUCCCGUACGGAACG [U7C A37G C55A G58C] — lower, ≤ 0.5
- GUUCCGUUGGCGUUCUGGUAACGCGUCUCCCUCCUAAGGGGAAGACUGCGGGUUCCAGUCCCGUACCGAACG [A14U A15C A40G G56C G67C] — lower, ≤ 0.5
- GUUCCGUUGGCGGAAUGGUAACGCGUCACACUCCUAAGGAGAAGACUGCGGGUUCGAGUCGCGUACGGAACG [U13G U28A C30A C61G] — lower, ≤ 0.5
- GUUGCGGUGGCGUAAUGGUAACGCGUCUCCCUCCUAAGGAGAAGACUGCGGGUUCGAGUCCCGUACGGUACG [C4G U7G A69U] — lower, ≤ 0.5
- GCUCCGUUGGCGUUAUGGUAACGCGUCUCCCUCCUAAGGAGAAGACUGCGGGUUCGAGUCCCGUACGGAACG [U2C A14U] — lower, 0.764
- GUGCCGUUGGCGUAAUGGUAACGCGUCUCCUUCCUAAGGAGAAGACUGCGGGUUCGAGUCCCGUACGGAACG [U3G C31U] — higher, 1
- GUUCCGUUGGCGUAAUGGUAACGCGUGUCCCUCGUAAGGAGAAGACUGCGGGUACGAGUCCCGUACGGAACG [C27G C34G U54A] — lower, 0.6
- GUUCCGUUGGCGUAAUGGUAACGCGUCUCUCUCCUAAGCAGAAGACUGCGGGUUCGAGUCCCGUACGGAACG [C30U G39C] — lower, 0.682
- GUUCCGUUGGCGUAAUGGUAACGCGUCUCCCUGCCAAGGAGAAGACUGCGGGUUCGAGUCCCGUACGGAACG [C33G U35C] — lower, 0.603
- GUUCCGUUGGCGUAAUGGUUACGCGUCUCCCUCCUAAGGAGCAGACUGCGGGUUCGAGUCCCGUACGGAACG [A20U A42C] — lower, 0.648
- GUUCAGUUGGCGUGGUGGUAAGGCGUCUCCCUCCUAUGGAGAAGACUGCGGGUUCGAGUCCCGUACGGAACG [C5A A14G A15G C22G A37U] — lower, ≤ 0.5
- GUUCCGUUGGUAUAAUGCUAACGCGUCUCCCUCCUAAGGAGAAGACCGCGGGUUCGAGUCCCGUACGCAACG [C11U G12A G18C U47C G68C] — lower, ≤ 0.5
- GGUCCGUUGGCGUAAUGGUAACGCGUCUUCCUCCUAAGGAGAACACUGCGGGUACGAGUCCCGUACGGAACG [U2G C29U G44C U54A] — lower, 0.554
- GUUACGUUGGCGUAAUGAUAACGCGUAUCCCUCCUACGGAGAAGACUGCGGGUUCAAGUCCCGUACGGAACG [C4A G18A C27A A37C G56A] — lower, 0.579
- GUUCCGUUGGCGUAAUGGUAACGCGUCUCCUUCUUAAGGAGAAGACUGCAGAUUCGGGUCCCGUACCGAACG [C31U C34U G50A G52A A57G G67C] — lower, ≤ 0.5
- GUUCCGUUGGCGUAAUGGUAACGCGUCUCCCUCCAAAGGAGAAGAAUGGGGAUUCGAGUUCCGUACGGAACG [U35A C46A C49G G52A C60U] — lower, 0.661
- GUUCCGUUGGCGUAAUGGUAACGCGUCUCCCUCCCAAGGAGAAGAAUGCGGGUUCGAGUCCCGUACGGAUCG [U35C C46A A70U] — lower, 0.767
- GUUCCGUUGGCGUAAUGAUAACGCGUCUCCCUCCUAAGGAGCAGACUGCGGGUUCGAGUCCCGUACGGUACG [G18A A42C A69U] — lower, 0.542
- GUUCCGUUCGCGUAAUGGUAACGCGUCUCCCUCCUUAGGAGAAGACUGCGGGUUCGAGUGCCCUACGGAACG [G9C A36U C60G G63C] — lower, ≤ 0.5
- GUUCCGUUGGCGUAAUGGUAACGCGUCUCCCUCCUAAGGAGAAGACGGCGGGUUCGAGUACCGUACGGAACG [U47G C60A] — lower, ≤ 0.5
- GUUCCGUUGGCGUAAUGGUAACGCGUCUCCCUCCCAAGGAGCAGACUGCGGGUUCGAGUCCCGAACGGAACG [U35C A42C U64A] — lower, ≤ 0.5
- GUUCCGUUGGCGUAAUGGUAACCCGUCUCCCUCCUAAGGAAAAGACUGCGGGUUCGAGUCCCGUACGGAACG [G23C G41A] — lower, 0.716
- GUUCCGUUGGCGUAAUGGUAACGCGUCUCCCUCCUAAGGAGAAGACUGCGGGAUGGAGUCCCGUACGGAACG [U53A C55G] — lower, 0.588
- GUUCCGUUGGCGUAAUGGUACCGCGUCUCCCUCAUAAAGAGAAGUCUGCGGGUUCGAGUCCCGUACGGAACG [A21C C34A G38A A45U] — lower, 0.546
- GUACCGUUGGCCUAAUGGUACCGCGUCUCCCUCCUCAGGAGAAGACUGCGGGUUCGAGUCCCGUACGGAUCG [U3A G12C A21C A36C A70U] — lower, 0.553
- GUUCCGUUGGCGUAAUGGUAACGCGUCUCACUCCUAAGGAGAAGACUCCGGGUUCGAGUCCCGUACGGAACG [C30A G48C] — lower, 0.797
- GUUCCGUUGGCGUAAUGGUAACGCGUCUCCCUCGUAAGGAGCAGAUUGCGGGUAGGACUCCCGUAAGGAACG [C34G A42C C46U U54A C55G G58C C66A] — lower, ≤ 0.5
- GUUCCGUUGGCGUAAUGGUAACGCGUCUCCCUCCUAAGGAGAAGGCUGCGGGUUUGAGUCGCGUACGGCACG [A45G C55U C61G A69C] — lower, ≤ 0.5
- GUUUCGUUGGCGUAAUGGUACCGCGUCUCCCUCCUAAGGAGAAAACUGCGGGUUCGAGUCCCGUACGGAACG [C4U A21C G44A] — lower, ≤ 0.5
- GUUCCGUUGGCGUAAUGGUAUCGCGUCUCCCUCCUAAGGAGAAGACUGCGGGUUCGAGUCCCGUACGCAACG [A21U G68C] — lower, 0.687
